# From ChEMBL document CHEMBL1124451, “[(1H-imidazol-1-yl)methyl]- and [(3-pyridinyl)methyl]pyrroles as thromboxane synthetase inhibitors” (J Med Chem, 1989)
# Experiments:
# Homo sapiens [1] = organism: Homo sapiens; assay: In vitro inhibition of ADP-induced aggregation of human platelet rich plasma in the presence of pig aortal microsomes.; format: functional; conditions: Aorta
# Procedure, shortened: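 Human citrated blood (0.38% citrate final), PRP by centrifugation at 200g, room temperature. Drug added to 1.0 mL PRP, 2 min at 37 °C with stirring (500 rpm), then pig aortal microsomes 3 min; microsome amount set by the dazoxiben standard. Aggregation induced by 5 μM ADP (final), read turbidimetrically.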
# Homo sapiens [2] = organism: Homo sapiens; assay: Relative potency to inhibit ADP-induced aggregation of human platelet rich plasma compared to that of dazoxiben, in vitro using pig aortal microsomes.; format: functional; conditions: Aorta
# Mus musculus [3] = assay: Activity at 10 mg/kg given intravenously against mortality in a pulmonary thromboembolism model in mice (10 animals) at -3h; format: functional; conditions: route intravenous
# Procedure, shortened: (§1)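 Male Swiss-Webster mice (22-26 g); test material given iv in 0.2 mL CMC before challenge (mostly at -3 h, one group at -1 h). At hour 0, collagen extract plus epinephrine hydrochloride given iv in 0.2 mL 0.9% saline via tail vein. The collagen amount was set per lot as the minimum giving 90-100% mortality in CMC-vehicle controls. Readout: % surviving at 24 h.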
# [4] = biological target: T1, Thromboxane-A synthase (Homo sapiens) (UniProt P24557); assay: Relative potency of thromboxane A2 synthetase as reduced ADP-induced aggregation of human platelet rich plasma compared to dazoxiben; format: functional, cell-free
# T1 sequence (whole entry): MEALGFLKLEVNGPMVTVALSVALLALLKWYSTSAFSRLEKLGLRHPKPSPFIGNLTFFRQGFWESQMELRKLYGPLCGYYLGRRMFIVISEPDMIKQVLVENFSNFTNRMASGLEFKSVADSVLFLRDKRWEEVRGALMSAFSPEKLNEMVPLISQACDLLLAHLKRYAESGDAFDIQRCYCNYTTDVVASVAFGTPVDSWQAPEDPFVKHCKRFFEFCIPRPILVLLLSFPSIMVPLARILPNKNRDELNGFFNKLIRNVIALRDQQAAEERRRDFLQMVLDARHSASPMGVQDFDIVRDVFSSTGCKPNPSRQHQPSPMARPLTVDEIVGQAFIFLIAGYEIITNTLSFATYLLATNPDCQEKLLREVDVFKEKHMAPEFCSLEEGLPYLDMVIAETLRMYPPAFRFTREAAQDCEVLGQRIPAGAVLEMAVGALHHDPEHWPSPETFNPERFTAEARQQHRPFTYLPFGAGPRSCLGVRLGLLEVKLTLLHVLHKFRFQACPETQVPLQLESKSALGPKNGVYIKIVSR
# Rattus norvegicus [5] = assay: Effect of perorally administered compound on systolic blood pressure and proteinuria was studied with a 5/6 renal ablated rat as a model of progressive injury; format: functional, Artery
# Procedure, shortened: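 Male Munich Wistar rats (200-270 g) with 5/6 renal ablation were dosed in drinking water from 1 week post-surgery at 68, 205 or 410 mg/kg/day; controls received water. Conscious systolic pressure measured weekly by tail cuff. 24-h urinary protein measured every 2 weeks by the sulfosalicylic acid method.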
# Mus musculus [6] = assay: Activity at 10 mg/kg […] against mortality in a pulmonary thromboembolism model in mice (10 animals) at -1h following oral administration; format: functional
# Procedure, shortened: (§2)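 Male Swiss-Webster mice (22-26 g), 10 per group (one group of 9); test material given po in 0.2 mL CMC at -1, -3, -5 or -18 h before challenge. At hour 0, collagen extract plus epinephrine hydrochloride given iv via tail vein in 0.9% saline. The collagen amount was titrated per lot to 90-100% mortality in vehicle controls. Readout: % surviving at 24 h.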
# Mus musculus [7] = assay: Activity at 10 mg/kg […] against mortality in a pulmonary thromboembolism model in mice (10 animals) at -7h following oral administration; format: functional
# Mus musculus [8] = assay: Activity at 10 mg/kg […] against mortality in a pulmonary thromboembolism model in mice (9 animals) at -3h following oral administration; format: functional; procedure, shortened: as §2
# Mus musculus [9] = assay: Activity at 10 mg/kg […] against mortality in a pulmonary thromboembolism model in mice (10 animals) at -18h following oral administration; format: functional; procedure, shortened: as §2
# Mus musculus [10] = assay: Activity at 10 mg/kg […] against mortality in a pulmonary thromboembolism model in mice (10 animals) at -5h following oral administration; format: functional; procedure, shortened: as §2
# Mus musculus [11] = assay: Activity at 10 mg/kg given perorally against mortality in a pulmonary thromboembolism model in mice (10 animals) at -5h following oral administration; format: functional; procedure, shortened: as §2
# Rattus norvegicus [12] = assay: Percent inhibition of thromboxane from control in urine of rats with 5/6 nephrectomy at 205 mg/kg per day; format: functional
# Procedure, shortened: (§3)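 Male Munich Wistar rats, 200-270 g, 5/6 renal ablation (right nephrectomy plus ligation of arterial branches to two-thirds of left kidney) under 50 mg/kg brevital ip. Drug given in drinking water from 1 week post-surgery: 500 mg/L (68 mg/kg/day), 1500 mg/L (205 mg/kg/day), or 3000 mg/L (410 mg/kg/day) after 9 weeks. TXB2 measured by radioimmunoassay in urine (8-11 weeks) and serum (10-13 weeks); controls received water.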
# Rattus norvegicus [13] = organism: Rattus norvegicus; assay: Effect of TXA2 Synthetase inhibition (perorally) upon inflammation in rat adjuvant-induced arthritis model; format: functional
# Mus musculus [14] = assay: Effect of TXA2 Synthetase inhibition (perorally) upon inflammation in oxazolone induced delayed hypersensitivity ear edema in mice; format: functional
# Procedure, shortened: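 Oxazolone-induced delayed hypersensitivity ear edema in mice; test material dosed orally at 25 mg/kg.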
# Mus musculus [15] = assay: Activity at 10 mg/kg given perorally against mortality in a pulmonary thromboembolism model in mice (10 animals) at -1h following oral administration; format: functional; procedure, shortened: as §2
# Rattus norvegicus [16] = assay: Percent inhibition of thromboxane from control in serum of rats with 5/6 nephrectomy at 410 mg/kg per day; format: functional; procedure, shortened: as §3
# Mus musculus [17] = assay: Activity at 10 mg/kg given perorally against mortality in a pulmonary thromboembolism model in mice (10 animals) at 1 hr; format: functional; conditions: route oral; procedure, shortened: as §2
# Rattus norvegicus [18] = assay: Percent inhibition of thromboxane from control in urine of rats with 5/6 nephrectomy at 410 mg/kg per day; format: functional; procedure, shortened: as §3
# Rattus norvegicus [19] = assay: Concentration of thromboxane in serum of rats with 5/6 nephrectomy; when treated with compound at 205 mg/kg per day (n=4); format: functional, organism-based; procedure, shortened: as §3
# Rattus norvegicus [20] = assay: Concentration of thromboxane in urine of rats with 5/6 nephrectomy; when treated with compound at 68 mg/kg per day (n=4); format: functional, organism-based; procedure, shortened: as §3
# Rattus norvegicus [21] = assay: Percent inhibition of thromboxane from control in serum of rats with 5/6 nephrectomy at 205 mg/kg per day; format: functional; procedure, shortened: as §3
# Rattus norvegicus [22] = assay: Effect of TXA2 Synthetase inhibition (perorally) upon inflammation in carrageenan induced rat paw edema in rats
# Rattus norvegicus [23] = assay: Concentration of thromboxane in urine of rats with 5/6 nephrectomy; when treated with compound at 205 mg/kg per day (n=5); format: functional, organism-based; procedure, shortened: as §3
# Mus musculus [24] = assay: Effect of TXA2 Synthetase inhibition (topically) upon inflammation in arachidonic acid induced ear edema in mice; format: functional
# Procedure, shortened: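 Arachidonic acid-induced ear edema in mice; test material applied topically at 2 mg/mouse.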
# Rattus norvegicus [25] = assay: Total glomeruli with lesions was determined […], in kidneys of rats after dosing with compound at 205 mg/kg per day; format: functional, Kidney
# Procedure, shortened: (§4)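 5/6 renal ablated male Munich Wistar rats received drug in drinking water: 205 mg/kg/day, or 68 mg/kg/day for 9 weeks then 410 mg/kg/day for 4 weeks; controls received water. Kidneys perfused with fixative at end of week 10 (205 group) or week 13. Glomeruli with lesions counted (mesangial proliferation, tubular hyaline casts, cortical interstitial inflammation, hydronephrosis); mean ± SEM.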
# Rattus norvegicus [26] = assay: Percent inhibition of thromboxane from control in urine of rats with 5/6 nephrectomy at 68 mg/kg per day; format: functional; procedure, shortened: as §3
# Rattus norvegicus [27] = assay: Total glomeruli with lesions was determined […], in kidneys of rats after dosing at 68 mg/kg per day for 9 weeks following by dosing with 410 mg/kg/day for 4 weeks; format: functional, Kidney; procedure, shortened: as §4
# Mus musculus [28] = assay: Activity at 10 mg/kg given perorally against mortality in a pulmonary thromboembolism model in mice (10 animals) at -18h following oral administration; format: functional; procedure, shortened: as §2
# Mus musculus [29] = assay: Activity at 12.5 mg/kg given intravenously against mortality in a pulmonary thromboembolism model in mice (10 animals) at 3 hr; format: functional; conditions: route intravenous; procedure, shortened: as §1
# Rattus norvegicus [30] = assay: Concentration of thromboxane in urine of rats with 5/6 nephrectomy; when treated with compound at 410 mg/kg per day (n=4); format: functional, organism-based; procedure, shortened: as §3
# Rattus norvegicus [31] = assay: Concentration of thromboxane in serum of rats with 5/6 nephrectomy; when treated with compound at 410 mg/kg per day (n=4); format: functional, organism-based; procedure, shortened: as §3
# Mus musculus [32] = organism: Mus musculus; assay: Effect of TXA2 Synthetase inhibition (perorally) upon inflammation in phenoylquinone-induced writhing in mice; format: functional
# Mus musculus [33] = assay: Activity at 10 mg/kg given perorally against mortality in a pulmonary thromboembolism model in mice (10 animals) at -3h following oral administration; format: functional; procedure, shortened: as §2
# Mus musculus [34] = assay: Activity at 6.25 mg/kg given intravenously against mortality in a pulmonary thromboembolism model in mice (10 animals) at 3 hr; format: functional; conditions: route intravenous; procedure, shortened: as §1
# Mus musculus [35] = assay: Activity at 25 mg/kg given intravenously against mortality in a pulmonary thromboembolism model in mice (10 animals) at 3 hr; format: functional; conditions: route intravenous; procedure, shortened: as §1
# Mus musculus [36] = assay: Effect of TXA2 Synthetase inhibition (topically) upon inflammation in 12-O-tetradecanoylphorbol acetate induced ear edema in mice; format: functional
# Mus musculus [37] = assay: Activity at 20 mg/kg given intravenously against mortality in a pulmonary thromboembolism model in mice (10 animals) at -3h; format: functional; conditions: route intravenous; procedure, shortened: as §1
smiles,measurement,setting,value
CCOC(=O)/C(C)=C\c1ccc(Cc2cccnc2)n1CC(C)(C)C,IC50,Homo sapiens [1],57 µM
same,Relative potency,Homo sapiens [2],0.03
C/C(=C/c1cc(Cc2cccnc2)n(C(C)(C)C)c1)C(=O)O,survival at 10 mg/kg,Mus musculus [3],30%
same,Relative potency,[4],43
CCOC(=O)/C(C)=C/c1cc(Cn2ccnc2)n(C)c1,IC50,Homo sapiens [1],1.8 µM
same,Relative potency,Homo sapiens [2],1.1
Cn1c(/C=C/C(=O)O)ccc1Cn1ccnc1,Relative potency,[4],0.75
CCOC(=O)[C@H](CCc1ccccc1)N[C@@H](C)C(=O)N1CCC[C@H]1C(=O)O,ED,Rattus norvegicus [5],4 mg/kg
Cc1c(Cn2ccnc2)c2ccccc2n1CCC(=O)O [DAZMEGREL],survival at 10 mg/kg,Mus musculus [6],20%
same,survival at 10 mg/kg,Mus musculus [7],0%
same,IC50,Homo sapiens [1],1.9 µM
same,survival at 10 mg/kg,Mus musculus [8],11%
same,survival at 10 mg/kg,Mus musculus [9],10%
same,survival at 10 mg/kg,Mus musculus [10],20%
same,Relative potency,Homo sapiens [2],1
C/C(=C\c1ccc(Cn2ccnc2)[nH]1)C(=O)O,Relative potency,[4],0.24
CCOC(=O)/C(C)=C\c1ccc(Cc2cccnc2)n1C(C)C,IC50,Homo sapiens [1],32 µM
same,Relative potency,Homo sapiens [2],0.06
C/C(=C/c1ccc(Cn2ccnc2)n1C)C(=O)O,survival at 10 mg/kg,Mus musculus [11],30%
same,inhibition in vivo at 205 mg/kg/day,Rattus norvegicus [12],77.4%
same,Dose,Rattus norvegicus [13],4.25 mg rat-1
same,Dose,Mus musculus [14],25 mg/kg
same,survival at 10 mg/kg,Mus musculus [15],40%
same,inhibition in vivo at 410 mg/kg/day,Rattus norvegicus [16],92.8%
same,Relative potency,[4],2.2
same,survival at 10 mg/kg,Mus musculus [17],50%
same,inhibition in vivo at 410 mg/kg/day,Rattus norvegicus [18],70.4%
same,Concentration,Rattus norvegicus [19],10 ng/day
same,Concentration,Rattus norvegicus [20],42 ng/day
same,inhibition in vivo at 205 mg/kg/day,Rattus norvegicus [21],98%
same,Dose,Rattus norvegicus [22],10 mg rat-1
same,Concentration,Rattus norvegicus [23],45 ng/day
same,Dose,Mus musculus [24],2 mg mouse-1
same,Total glomeruli,Rattus norvegicus [25],13
same,inhibition in vivo at 68 mg/kg/day,Rattus norvegicus [26],78.9%
same,Total glomeruli,Rattus norvegicus [27],8
same,survival at 10 mg/kg,Mus musculus [28],10%
same,survival at 12.5 mg/kg,Mus musculus [29],70%
same,Concentration,Rattus norvegicus [30],59 ng/day
same,Concentration,Rattus norvegicus [31],36 ng/day
same,Dose,Mus musculus [32],3 mg mouse-1
same,survival at 10 mg/kg,Mus musculus [33],40%
same,survival at 6.25 mg/kg,Mus musculus [34],70%
same,survival at 25 mg/kg,Mus musculus [35],90%
same,Dose,Mus musculus [36],0.5 mg mouse-1
C/C(=C/c1ccc(Cc2cccnc2)n1C(C)C)C(=O)O,Relative potency,[4],0.9
C/C(=C/c1ccc(Cc2cccnc2)n1C)C(=O)O,survival at 10 mg/kg,Mus musculus [3],0%
same,survival at 20 mg/kg,Mus musculus [37],30%
same,Relative potency,[4],46
C/C(=C/c1ccc(Cc2cccnc2)n1CC(C)(C)C)C(=O)O,Relative potency,[4],0.24
COC(=O)[C@@H]1CC1c1ccc(Cn2ccnc2)n1C (stereo partly drawn),Relative potency,[4],0.22
CCOC(=O)/C(C)=C\c1ccc(Cc2cccnc2)n1CC,IC50,Homo sapiens [1],14 µM
same,Relative potency,Homo sapiens [2],0.14
